{
  "source": "ChEMBL document CHEMBL1799933",
  "about": "“Discovery of a selective allosteric M1 receptor modulator with suitable development properties based on a quinolizidinone carboxylic acid scaffold” (J Med Chem, 2011)",
  "key": {"[1]": {"system": "Cerebrospinal fluid", "test": "Drug level in Sprague-Dawley rat cerebrospinal fluid at 10 mg/kg, po", "format": "ADME, organism-based", "design": "dose 10 mg/kg, route oral", "conditions": "in vivo, read-out: Drug uptake", "outline": "(§1)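 Rats dosed orally at 10 mpk. Plasma, brain and CSF sampled at 2 h and concentrations determined by bioanalysis.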"}, "[2]": {"test": "Metabolic stability in rat NADPH-fortified hepatic microsomes assessed as oxidative metabolism", "format": "ADME, Liver", "outline": "(§2)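 Compound incubated with NADPH-fortified hepatic microsomes from rat, dog, monkey or human. Oxidative metabolism monitored.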"}, "[3]": {"target": "Voltage-gated inwardly rectifying potassium channel KCNH2 (Homo sapiens, UniProt Q12809)", "sequence (Q12809 whole entry)": "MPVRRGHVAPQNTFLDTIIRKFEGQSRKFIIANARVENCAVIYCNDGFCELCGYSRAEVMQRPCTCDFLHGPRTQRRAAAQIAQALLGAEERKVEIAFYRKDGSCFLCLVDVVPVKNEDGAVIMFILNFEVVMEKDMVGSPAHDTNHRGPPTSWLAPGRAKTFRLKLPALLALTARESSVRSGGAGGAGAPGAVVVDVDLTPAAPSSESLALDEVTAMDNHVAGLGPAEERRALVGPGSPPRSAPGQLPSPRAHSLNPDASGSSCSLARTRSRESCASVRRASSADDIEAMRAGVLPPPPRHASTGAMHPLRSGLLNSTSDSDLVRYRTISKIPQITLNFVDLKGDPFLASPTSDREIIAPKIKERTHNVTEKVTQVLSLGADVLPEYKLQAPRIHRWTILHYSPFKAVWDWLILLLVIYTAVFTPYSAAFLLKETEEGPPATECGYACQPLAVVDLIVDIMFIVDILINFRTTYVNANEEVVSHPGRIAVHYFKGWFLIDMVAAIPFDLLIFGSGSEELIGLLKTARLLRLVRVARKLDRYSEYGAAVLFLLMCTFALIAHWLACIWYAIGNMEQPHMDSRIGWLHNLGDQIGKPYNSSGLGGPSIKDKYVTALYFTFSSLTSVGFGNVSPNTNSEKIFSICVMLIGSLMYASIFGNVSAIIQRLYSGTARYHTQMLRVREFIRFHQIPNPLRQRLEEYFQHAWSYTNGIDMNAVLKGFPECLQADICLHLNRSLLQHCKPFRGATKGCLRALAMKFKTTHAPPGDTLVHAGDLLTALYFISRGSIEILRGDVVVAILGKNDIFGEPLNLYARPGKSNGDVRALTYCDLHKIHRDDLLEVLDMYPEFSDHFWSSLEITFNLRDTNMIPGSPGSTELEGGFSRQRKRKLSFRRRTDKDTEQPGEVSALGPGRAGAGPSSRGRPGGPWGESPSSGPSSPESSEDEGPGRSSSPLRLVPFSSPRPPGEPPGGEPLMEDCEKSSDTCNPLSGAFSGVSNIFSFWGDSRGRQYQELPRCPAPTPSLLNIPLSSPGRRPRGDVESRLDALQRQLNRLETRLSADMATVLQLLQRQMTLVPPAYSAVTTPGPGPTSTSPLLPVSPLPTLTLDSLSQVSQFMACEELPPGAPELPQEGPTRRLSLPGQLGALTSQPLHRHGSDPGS", "test": "Inhibition of human ERG"}, "[4]": {"test": "Clearance in rhesus monkey", "format": "ADME, organism-based, Macaca mulatta", "conditions": "in vivo"}, "[5]": {"target": "T1, Muscarinic acetylcholine receptor M4 (Homo sapiens) (UniProt P08173)", "T1 sequence (whole entry)": "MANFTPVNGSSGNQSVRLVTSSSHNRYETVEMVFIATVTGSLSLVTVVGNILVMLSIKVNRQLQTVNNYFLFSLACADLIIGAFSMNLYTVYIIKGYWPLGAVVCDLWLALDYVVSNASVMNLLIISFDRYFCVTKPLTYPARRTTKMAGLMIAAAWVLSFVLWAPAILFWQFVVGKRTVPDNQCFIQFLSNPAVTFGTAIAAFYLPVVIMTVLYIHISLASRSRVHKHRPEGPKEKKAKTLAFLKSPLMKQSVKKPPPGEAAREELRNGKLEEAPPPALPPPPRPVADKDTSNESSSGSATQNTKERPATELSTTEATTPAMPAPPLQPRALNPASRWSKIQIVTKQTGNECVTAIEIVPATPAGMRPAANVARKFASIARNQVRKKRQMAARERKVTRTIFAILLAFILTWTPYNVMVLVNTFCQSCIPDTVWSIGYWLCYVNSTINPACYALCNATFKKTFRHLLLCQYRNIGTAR", "test": "Agonist activity at human muscarinic M4 receptor expressed in CHONFAT cells assessed as increase in acetylcholine-induced calcium mobilization at 10 uM preincubated for 4 mins measured after 1 hr by FLIPR assay", "format": "functional, cell-based", "outline": "(§3)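 CHO-NFAT cells expressing the named muscarinic receptor (human M1–M4; rhesus, dog or rat M1 in CHO-K1) were plated at 25,000 cells/well and grown overnight at 37 °C, 6% CO2. Cells were loaded with 1 μM Fluo-4AM for 1 h, washed, and preincubated 4 min with serially diluted compound (final DMSO 0.67%). They were then stimulated 4 min with an EC20 of ACh, and Ca2+ flux was read by FLIPR384.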"}, "[6]": {"target": "T2, Muscarinic acetylcholine receptor M1 (Homo sapiens) (UniProt P11229)", "T2 sequence (whole entry)": "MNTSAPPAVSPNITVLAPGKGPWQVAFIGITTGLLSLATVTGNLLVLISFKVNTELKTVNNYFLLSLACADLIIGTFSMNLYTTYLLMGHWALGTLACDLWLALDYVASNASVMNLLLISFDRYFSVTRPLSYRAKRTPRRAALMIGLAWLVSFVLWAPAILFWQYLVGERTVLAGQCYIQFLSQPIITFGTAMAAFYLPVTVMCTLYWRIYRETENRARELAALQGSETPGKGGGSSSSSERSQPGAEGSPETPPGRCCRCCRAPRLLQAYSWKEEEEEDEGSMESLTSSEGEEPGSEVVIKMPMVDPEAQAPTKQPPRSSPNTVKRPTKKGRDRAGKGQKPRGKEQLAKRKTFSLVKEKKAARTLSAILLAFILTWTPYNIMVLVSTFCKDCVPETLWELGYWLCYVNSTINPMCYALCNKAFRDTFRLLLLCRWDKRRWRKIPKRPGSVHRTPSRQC", "test": "Positive allosteric modulation of human muscarinic M1 receptor expressed in CHONFAT cells assessed as potentiation of acetylcholine-induced calcium mobilization at 1 uM preincubated for 4 mins measured after 1 hr by FLIPR assay relative to control", "format": "functional, cell-based", "outline": "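CHO-NFAT cells expressing human M1, 25,000 cells/well, grown overnight at 37 °C, 6% CO2. Washed in HBSS with 20 mM Hepes, 2.5 mM probenecid, 0.1% BSA, then loaded with 1 μM Fluo-4AM for 1 h at 37 °C. Compound preincubated 4 min (final DMSO 0.67%), then serially diluted ACh added for 4 min. Ca2+ flux read by FLIPR384; fold leftward shift of the ACh dose-response curve.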"}, "[7]": {"system": "Mus musculus", "test": "Antiamnesic activity against scopolamine-induced dementia in ip dosed B6SJL mouse assessed as increase in freezing behavior after 24 hrs", "format": "functional, organism-based", "outline": "(§4)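 Male B6SJL mice, 10 weeks old and naive (n = 12–16/group), were given compound IP in 5% beta-cyclodextrin and/or scopolamine 0.3 mg/kg in 0.9% saline 30 min before training. Training was 2 tone (3 kHz, 85 dB, 30 s)–footshock (0.5 mA, 1 s) pairings 2 min apart. Freezing in the same chamber was video-scored 24 h later.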"}, "[8]": {"system": "Plasma", "test": "Drug level in Sprague-Dawley rat plasma at 10 mg/kg, po", "format": "ADME, organism-based", "design": "dose 10 mg/kg, route oral", "conditions": "in vivo", "outline": "as §1"}, "[9]": {"test": "Metabolic stability in dog NADPH-fortified hepatic microsomes assessed as oxidative metabolism", "format": "ADME, Canis lupus familiaris, Liver", "outline": "as §2"}, "[10]": {"system": "Brain", "test": "Drug level Sprague-Dawley rat brain at 10 mg/kg, po", "format": "ADME, organism-based", "design": "dose 10 mg/kg, route oral", "conditions": "in vivo, read-out: Drug uptake", "outline": "as §1"}, "[11]": {"system": "Mus musculus", "test": "Antiamnesic activity against scopolamine-induced dementia in ip dosed B6SJL mouse assessed as increase in freezing behavior at 3 uM plasma concentration", "format": "functional, organism-based"}, "[12]": {"test": "Oral bioavailability in dog at 3 mg/kg", "format": "ADME, organism-based, Canis lupus familiaris", "conditions": "in vivo", "outline": "(§5)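 Dog PK, n = 2 animals. Given orally at 3 mg/kg and intravenously at 1 mg/kg. Interanimal variability under 20% for all values.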"}, "[13]": {"test": "Oral bioavailability in rat at 3 mg/kg", "format": "ADME, organism-based", "conditions": "in vivo", "outline": "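Rats (n = 2) dosed orally at 3 mg/kg and IV at 1 mg/kg. Interanimal variability under 20% for all values.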"}, "[14]": {"target": "Muscarinic acetylcholine receptor M3 (Homo sapiens) (UniProt P20309)", "sequence (P20309 whole entry, looked up)": "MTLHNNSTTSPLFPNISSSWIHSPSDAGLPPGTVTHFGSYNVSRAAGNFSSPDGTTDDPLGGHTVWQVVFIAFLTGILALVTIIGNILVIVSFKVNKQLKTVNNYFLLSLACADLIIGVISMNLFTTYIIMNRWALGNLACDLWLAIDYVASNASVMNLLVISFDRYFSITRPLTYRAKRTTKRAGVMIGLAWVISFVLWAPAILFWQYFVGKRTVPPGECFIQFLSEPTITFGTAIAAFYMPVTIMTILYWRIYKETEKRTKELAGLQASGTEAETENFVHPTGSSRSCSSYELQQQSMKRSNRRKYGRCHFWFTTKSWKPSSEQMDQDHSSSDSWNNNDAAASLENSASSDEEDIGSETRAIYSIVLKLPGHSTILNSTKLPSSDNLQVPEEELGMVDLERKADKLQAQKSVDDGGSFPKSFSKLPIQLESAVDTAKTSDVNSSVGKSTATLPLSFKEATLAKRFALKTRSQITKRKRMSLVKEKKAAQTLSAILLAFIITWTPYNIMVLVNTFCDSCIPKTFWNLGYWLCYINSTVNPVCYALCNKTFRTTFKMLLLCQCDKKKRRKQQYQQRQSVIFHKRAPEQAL", "test": "Agonist activity at human muscarinic M3 receptor expressed in CHONFAT cells assessed as increase in acetylcholine-induced calcium mobilization at 10 uM preincubated for 4 mins measured after 1 hr by FLIPR assay", "format": "functional, cell-based", "outline": "as §3"}, "[15]": {"system": "Mus musculus", "test": "Antiamnesic activity against scopolamine-induced dementia in B6SJL mouse assessed as increase in freezing behavior at 10 mg/kg, ip after 24 hrs", "format": "functional, organism-based", "design": "dose 10 mg/kg", "outline": "as §4"}, "[16]": {"test": "Plasma protein binding in rat serum by equilibrium dialysis method", "format": "ADME, cell-free", "conditions": "read-out: PPB (converted)", "outline": "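Protein binding measured by equilibrium dialysis against rat or human serum.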"}, "[17]": {"test": "Half life in dog at 3 mg/kg, po and 1 mg/kg, iv", "format": "ADME, organism-based, Canis lupus familiaris", "conditions": "in vivo", "outline": "as §5"}},
  "note": "Active and inactive are the calls of the source. No cut-off for these calls is given here.",
  "data": [
    {"smiles": "N#CC1(c2ccccn2)CCN(Cc2cc(C(=O)O)c(=O)n3ccccc23)CC1", "note": "[MSD-M1PAM]", "values": [
      {"measurement": "concentration", "setting": "[1]", "result": 135, "unit": "nM"},
      {"measurement": "Stability", "setting": "[2]", "result": "Stable"},
      {"measurement": "IC50", "setting": "[3]", "result": "> 30", "unit": "µM"},
      {"measurement": "clearance", "setting": "[4]", "result": 17, "unit": "mL/min/kg"},
      {"measurement": "Activity", "setting": "[5]", "result": "inactive"},
      {"measurement": "fold change (FC)", "setting": "[6]", "result": 146},
      {"measurement": "Activity", "setting": "[7]", "result": "Dose-dependent effect"},
      {"measurement": "concentration", "setting": "[8]", "result": 1480, "unit": "nM"},
      {"measurement": "Stability", "setting": "[9]", "result": "Stable"},
      {"measurement": "concentration", "setting": "[10]", "result": 306, "unit": "nM"},
      {"measurement": "Activity", "setting": "[11]", "result": "Active"},
      {"measurement": "bioavailability", "setting": "[12]", "result": 62, "unit": "%"},
      {"measurement": "bioavailability", "setting": "[13]", "result": 68, "unit": "%"},
      {"measurement": "Activity", "setting": "[14]", "result": "inactive"},
      {"measurement": "Activity", "setting": "[15]", "result": "Active"},
      {"measurement": "fraction unbound", "setting": "[16]", "result": 0.318},
      {"measurement": "half-life", "setting": "[17]", "result": 4.4, "unit": "h"}
    ]}
  ]
}
